Test results reported in ChEMBL document CHEMBL4689842, “EUbOPEN Chemogenomics Library wave 1” (2021).

Tested on: HEK-293T
Experiment: Multiplex assay against HEK293T;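 as to Population Tubulin-Different-Phenotype (%): share of the cells with healthy nuclei that show this phenotype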
Type: toxicity, cell-based
Settings: human
In short: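 Live cells were stained at seeding with Hoechst33342, BioTracker Green Microtubule Cytoskeleton Dye, MitoTracker Red and Annexin V Alexa Fluor 680, then imaged on a CQ1 microscope at 37°C and 5% CO2 after compound addition. CellPathfinder machine-learning gating split cells into Hoechst high-intensity objects or normal cells. Normal cells were split into healthy, pyknosed or fragmented nuclei, and pyknosed cells into mitotic or apoptotic. Tubulin, mitochondrial-mass and membrane-permeability phenotypes are per cents of healthy-nucleus cells.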

[1] = 12 h, 1 µM, compound concentration 1 uM, replicate 1
[2] = 12 h, 1 µM, compound concentration 1 uM, replicate 2
[3] = 12 h, 10 µM, compound concentration 10 uM, replicate 1
[4] = 12 h, 10 µM, compound concentration 10 uM, replicate 2
[5] = 24 h, 1 µM, compound concentration 1 uM, replicate 1
[6] = 24 h, 1 µM, compound concentration 1 uM, replicate 2
[7] = 24 h, 10 µM, compound concentration 10 uM, replicate 1
[8] = 24 h, 10 µM, compound concentration 10 uM, replicate 2
[9] = 48 h, 1 µM, compound concentration 1 uM, replicate 1
[10] = 48 h, 1 µM, compound concentration 1 uM, replicate 2
[11] = 48 h, 10 µM, compound concentration 10 uM, replicate 1
[12] = 48 h, 10 µM, compound concentration 10 uM, replicate 2

CCCn1c(=O)c2[nH]c(-c3cnn(Cc4cccc(C(F)(F)F)c4)c3)nc2n(CC)c1=O [GS 6201]
Population Apoptotic (%) [1]: 48%
Population Fragmented Nuclei (%) [1]: 14%
Population Healthy Nuclei (%) [1]: 15%
Population Hoechst High Intensity Objects (%) [1]: 18%
Population Membrane Permeable-Phenotype (%) [1]: 2%
Population Mitochondria Different-Phenotype (%) [1]: 83%
Population Mitotic Cells (%) [1]: 51%
Population Normal (%) [1]: 81%
Population Pyknosed Nuclei (%) [1]: 69%
Population Tubulin-Different-Phenotype (%) [1]: 67%
Total Cell Count [1]: 294
Population Apoptotic (%) [2]: 9%
Population Fragmented Nuclei (%) [2]: 7%
Population Healthy Nuclei (%) [2]: 43%
Population Hoechst High Intensity Objects (%) [2]: 5%
Population Membrane Permeable-Phenotype (%) [2]: 10%
Population Mitochondria Different-Phenotype (%) [2]: 9%
Population Mitotic Cells (%) [2]: 90%
Population Normal (%) [2]: 94%
Population Pyknosed Nuclei (%) [2]: 49%
Population Tubulin-Different-Phenotype (%) [2]: 22%
Total Cell Count [2]: 239
Population Apoptotic (%) [3]: 46%
Population Fragmented Nuclei (%) [3]: 28%
Population Healthy Nuclei (%) [3]: 13%
Population Hoechst High Intensity Objects (%) [3]: 25%
Population Membrane Permeable-Phenotype (%) [3]: 0%
Population Mitochondria Different-Phenotype (%) [3]: 80%
Population Mitotic Cells (%) [3]: 53%
Population Normal (%) [3]: 74%
Population Pyknosed Nuclei (%) [3]: 58%
Population Tubulin-Different-Phenotype (%) [3]: 83%
Total Cell Count [3]: 316
Population Apoptotic (%) [4]: 8%
Population Fragmented Nuclei (%) [4]: 4%
Population Healthy Nuclei (%) [4]: 45%
Population Hoechst High Intensity Objects (%) [4]: 2%
Population Membrane Permeable-Phenotype (%) [4]: 7%
Population Mitochondria Different-Phenotype (%) [4]: 25%
Population Mitotic Cells (%) [4]: 91%
Population Normal (%) [4]: 97%
Population Pyknosed Nuclei (%) [4]: 49%
Population Tubulin-Different-Phenotype (%) [4]: 31%
Total Cell Count [4]: 325
Population Apoptotic (%) [5]: 52%
Population Fragmented Nuclei (%) [5]: 19%
Population Healthy Nuclei (%) [5]: 10%
Population Hoechst High Intensity Objects (%) [5]: 23%
Population Membrane Permeable-Phenotype (%) [5]: 0%
Population Mitochondria Different-Phenotype (%) [5]: 75%
Population Mitotic Cells (%) [5]: 47%
Population Normal (%) [5]: 76%
Population Pyknosed Nuclei (%) [5]: 70%
Population Tubulin-Different-Phenotype (%) [5]: 66%
Total Cell Count [5]: 303
Population Apoptotic (%) [6]: 13%
Population Fragmented Nuclei (%) [6]: 5%
Population Healthy Nuclei (%) [6]: 64%
Population Hoechst High Intensity Objects (%) [6]: 1%
Population Membrane Permeable-Phenotype (%) [6]: 11%
Population Mitochondria Different-Phenotype (%) [6]: 12%
Population Mitotic Cells (%) [6]: 86%
Population Normal (%) [6]: 98%
Population Pyknosed Nuclei (%) [6]: 29%
Population Tubulin-Different-Phenotype (%) [6]: 28%
Total Cell Count [6]: 288
Population Apoptotic (%) [7]: 47%
Population Fragmented Nuclei (%) [7]: 35%
Population Healthy Nuclei (%) [7]: 18%
Population Hoechst High Intensity Objects (%) [7]: 24%
Population Membrane Permeable-Phenotype (%) [7]: 4%
Population Mitochondria Different-Phenotype (%) [7]: 84%
Population Mitotic Cells (%) [7]: 52%
Population Normal (%) [7]: 75%
Population Pyknosed Nuclei (%) [7]: 46%
Population Tubulin-Different-Phenotype (%) [7]: 72%
Total Cell Count [7]: 314
Population Apoptotic (%) [8]: 17%
Population Fragmented Nuclei (%) [8]: 3%
Population Healthy Nuclei (%) [8]: 63%
Population Hoechst High Intensity Objects (%) [8]: 1%
Population Membrane Permeable-Phenotype (%) [8]: 8%
Population Mitochondria Different-Phenotype (%) [8]: 17%
Population Mitotic Cells (%) [8]: 82%
Population Normal (%) [8]: 98%
Population Pyknosed Nuclei (%) [8]: 32%
Population Tubulin-Different-Phenotype (%) [8]: 35%
Total Cell Count [8]: 424
Population Apoptotic (%) [9]: 55%
Population Fragmented Nuclei (%) [9]: 27%
Population Healthy Nuclei (%) [9]: 6%
Population Hoechst High Intensity Objects (%) [9]: 19%
Population Membrane Permeable-Phenotype (%) [9]: 0%
Population Mitochondria Different-Phenotype (%) [9]: 29%
Population Mitotic Cells (%) [9]: 44%
Population Normal (%) [9]: 80%
Population Pyknosed Nuclei (%) [9]: 65%
Population Tubulin-Different-Phenotype (%) [9]: 47%
Total Cell Count [9]: 303
Population Apoptotic (%) [10]: 14%
Population Fragmented Nuclei (%) [10]: 5%
Population Healthy Nuclei (%) [10]: 81%
Population Hoechst High Intensity Objects (%) [10]: 3%
Population Membrane Permeable-Phenotype (%) [10]: 7%
Population Mitochondria Different-Phenotype (%) [10]: 3%
Population Mitotic Cells (%) [10]: 85%
Population Normal (%) [10]: 96%
Population Pyknosed Nuclei (%) [10]: 13%
Population Tubulin-Different-Phenotype (%) [10]: 12%
Total Cell Count [10]: 506
Population Apoptotic (%) [11]: 53%
Population Fragmented Nuclei (%) [11]: 44%
Population Healthy Nuclei (%) [11]: 11%
Population Hoechst High Intensity Objects (%) [11]: 24%
Population Membrane Permeable-Phenotype (%) [11]: 0%
Population Mitochondria Different-Phenotype (%) [11]: 62%
Population Mitotic Cells (%) [11]: 46%
Population Normal (%) [11]: 75%
Population Pyknosed Nuclei (%) [11]: 44%
Population Tubulin-Different-Phenotype (%) [11]: 59%
Total Cell Count [11]: 325
Population Apoptotic (%) [12]: 18%
Population Fragmented Nuclei (%) [12]: 5%
Population Healthy Nuclei (%) [12]: 83%
Population Hoechst High Intensity Objects (%) [12]: 4%
Population Membrane Permeable-Phenotype (%) [12]: 5%
Population Mitochondria Different-Phenotype (%) [12]: 8%
Population Mitotic Cells (%) [12]: 81%
Population Normal (%) [12]: 95%
Population Pyknosed Nuclei (%) [12]: 10%
Population Tubulin-Different-Phenotype (%) [12]: 31%
Total Cell Count [12]: 739

CCOC(=O)c1c(C)[nH]c2ccc3c(c12)CN1CCc2cc(OC)ccc2C1O3 (stereo unspecified)
Population Apoptotic (%) [1]: 61%
Population Fragmented Nuclei (%) [1]: 14%
Population Healthy Nuclei (%) [1]: 30%
Population Hoechst High Intensity Objects (%) [1]: 14%
Population Membrane Permeable-Phenotype (%) [1]: 1%
Population Mitochondria Different-Phenotype (%) [1]: 100%
Population Mitotic Cells (%) [1]: 38%
Population Normal (%) [1]: 85%
Population Pyknosed Nuclei (%) [1]: 54%
Total Cell Count [1]: 228
Population Apoptotic (%) [2]: 36%
Population Fragmented Nuclei (%) [2]: 4%
Population Healthy Nuclei (%) [2]: 28%
Population Hoechst High Intensity Objects (%) [2]: 5%
Population Membrane Permeable-Phenotype (%) [2]: 5%
Population Mitochondria Different-Phenotype (%) [2]: 88%
Population Mitotic Cells (%) [2]: 63%
Population Normal (%) [2]: 94%
Population Pyknosed Nuclei (%) [2]: 67%
Population Tubulin-Different-Phenotype (%) [2]: 86%
Total Cell Count [2]: 132
Population Apoptotic (%) [3]: 90%
Population Fragmented Nuclei (%) [3]: 12%
Population Hoechst High Intensity Objects (%) [3]: 20%
Population Membrane Permeable-Phenotype (%) [3]: 0%
Population Mitochondria Different-Phenotype (%) [3]: 100%
Population Mitotic Cells (%) [3]: 9%
Population Normal (%) [3]: 79%
Population Pyknosed Nuclei (%) [3]: 76%
Population Tubulin-Different-Phenotype (%) [3]: 95%
Total Cell Count [3]: 266
Population Apoptotic (%) [4]: 88%
Population Fragmented Nuclei (%) [4]: 5%
Population Healthy Nuclei (%) [4]: 10%
Population Hoechst High Intensity Objects (%) [4]: 12%
Population Membrane Permeable-Phenotype (%) [4]: 7%
Population Mitochondria Different-Phenotype (%) [4]: 92%
Population Mitotic Cells (%) [4]: 11%
Population Normal (%) [4]: 87%
Population Pyknosed Nuclei (%) [4]: 83%
Population Tubulin-Different-Phenotype (%) [4]: 92%
Total Cell Count [4]: 156
Population Apoptotic (%) [5]: 57%
Population Fragmented Nuclei (%) [5]: 17%
Population Healthy Nuclei (%) [5]: 47%
Population Hoechst High Intensity Objects (%) [5]: 7%
Population Membrane Permeable-Phenotype (%) [5]: 0%
Population Mitochondria Different-Phenotype (%) [5]: 94%
Population Mitotic Cells (%) [5]: 42%
Population Normal (%) [5]: 92%
Population Pyknosed Nuclei (%) [5]: 35%
Population Tubulin-Different-Phenotype (%) [5]: 80%
Total Cell Count [5]: 254
Population Apoptotic (%) [6]: 48%
Population Fragmented Nuclei (%) [6]: 3%
Population Healthy Nuclei (%) [6]: 45%
Population Hoechst High Intensity Objects (%) [6]: 3%
Population Membrane Permeable-Phenotype (%) [6]: 5%
Population Mitochondria Different-Phenotype (%) [6]: 91%
Population Mitotic Cells (%) [6]: 51%
Population Normal (%) [6]: 96%
Population Pyknosed Nuclei (%) [6]: 51%
Population Tubulin-Different-Phenotype (%) [6]: 86%
Total Cell Count [6]: 154
Population Apoptotic (%) [7]: 91%
Population Fragmented Nuclei (%) [7]: 15%
Population Healthy Nuclei (%) [7]: 8%
Population Hoechst High Intensity Objects (%) [7]: 22%
Population Membrane Permeable-Phenotype (%) [7]: 0%
Population Mitochondria Different-Phenotype (%) [7]: 94%
Population Mitotic Cells (%) [7]: 8%
Population Normal (%) [7]: 77%
Population Pyknosed Nuclei (%) [7]: 75%
Population Tubulin-Different-Phenotype (%) [7]: 94%
Total Cell Count [7]: 275
Population Apoptotic (%) [8]: 92%
Population Fragmented Nuclei (%) [8]: 6%
Population Healthy Nuclei (%) [8]: 9%
Population Hoechst High Intensity Objects (%) [8]: 16%
Population Mitochondria Different-Phenotype (%) [8]: 92%
Population Mitotic Cells (%) [8]: 7%
Population Normal (%) [8]: 83%
Population Pyknosed Nuclei (%) [8]: 84%
Population Tubulin-Different-Phenotype (%) [8]: 92%
Total Cell Count [8]: 158
Population Apoptotic (%) [9]: 52%
Population Fragmented Nuclei (%) [9]: 11%
Population Healthy Nuclei (%) [9]: 70%
Population Hoechst High Intensity Objects (%) [9]: 7%
Population Membrane Permeable-Phenotype (%) [9]: 1%
Population Mitochondria Different-Phenotype (%) [9]: 71%
Population Mitotic Cells (%) [9]: 47%
Population Normal (%) [9]: 92%
Population Pyknosed Nuclei (%) [9]: 17%
Population Tubulin-Different-Phenotype (%) [9]: 50%
Total Cell Count [9]: 354
Population Apoptotic (%) [10]: 36%
Population Fragmented Nuclei (%) [10]: 6%
Population Healthy Nuclei (%) [10]: 72%
Population Hoechst High Intensity Objects (%) [10]: 4%
Population Membrane Permeable-Phenotype (%) [10]: 2%
Population Mitochondria Different-Phenotype (%) [10]: 52%
Population Mitotic Cells (%) [10]: 63%
Population Normal (%) [10]: 95%
Population Pyknosed Nuclei (%) [10]: 21%
Population Tubulin-Different-Phenotype (%) [10]: 66%
Total Cell Count [10]: 226
Population Apoptotic (%) [11]: 80%
Population Fragmented Nuclei (%) [11]: 19%
Population Healthy Nuclei (%) [11]: 22%
Population Hoechst High Intensity Objects (%) [11]: 29%
Population Membrane Permeable-Phenotype (%) [11]: 0%
Population Mitochondria Different-Phenotype (%) [11]: 100%
Population Mitotic Cells (%) [11]: 19%
Population Normal (%) [11]: 70%
Population Pyknosed Nuclei (%) [11]: 58%
Population Tubulin-Different-Phenotype (%) [11]: 93%
Total Cell Count [11]: 290
Population Apoptotic (%) [12]: 93%
Population Fragmented Nuclei (%) [12]: 3%
Population Healthy Nuclei (%) [12]: 15%
Population Hoechst High Intensity Objects (%) [12]: 14%
Population Membrane Permeable-Phenotype (%) [12]: 5%
Population Mitochondria Different-Phenotype (%) [12]: 95%
Population Mitotic Cells (%) [12]: 6%
Population Normal (%) [12]: 85%
Population Pyknosed Nuclei (%) [12]: 80%
Population Tubulin-Different-Phenotype (%) [12]: 100%
Total Cell Count [12]: 148
